From article PMC6129982 (Nature, 2018)
Positions count from the first letter of the chain named.

Assays:
Orco [1] = biological target: T1, Orco (Apocrypta bakeri, UniProt B0FAQ4); test: Whole-cell voltage-clamp VUAA1 dose-response, HEK293 cell expressing Orco; assay type: cell-based
T1 sequence (B0FAQ4 2-474): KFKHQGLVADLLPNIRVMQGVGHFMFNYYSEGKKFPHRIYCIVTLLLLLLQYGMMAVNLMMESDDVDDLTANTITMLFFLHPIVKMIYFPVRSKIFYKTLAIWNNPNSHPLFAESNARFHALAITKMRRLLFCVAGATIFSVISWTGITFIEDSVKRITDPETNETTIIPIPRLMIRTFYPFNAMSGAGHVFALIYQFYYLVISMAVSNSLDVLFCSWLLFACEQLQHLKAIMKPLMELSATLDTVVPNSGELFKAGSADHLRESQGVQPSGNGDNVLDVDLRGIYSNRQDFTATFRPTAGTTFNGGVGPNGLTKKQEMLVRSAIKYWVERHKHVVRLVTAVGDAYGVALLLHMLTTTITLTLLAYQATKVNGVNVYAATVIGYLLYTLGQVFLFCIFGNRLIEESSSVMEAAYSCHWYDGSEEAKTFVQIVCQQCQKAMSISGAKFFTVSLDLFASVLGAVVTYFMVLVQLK
Outline: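 Whole-cell recording used Flp-In T-Rex 293 cells stably expressing GFP-tagged wild-type Orco, held at −80 mV. Bath: 135 mM NaCl, 5 mM KCl, 2 mM CaCl2, 2 mM MgCl2, 10 mM glucose, HEPES pH 7.3. Pipette: 150 mM KCl, 10 mM NaCl, 1 mM EDTA, HEPES pH 7.45. VUAA1 was diluted in bath solution and locally perfused. Current was normalised to the current at the highest concentration and Hill-fitted; four cells, mean ± s.d. Outside-out patches were held at −140 mV.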

Orco T465A = biological target: T2, Orco T465A (Apocrypta bakeri, UniProt B0FAQ4, T465A); test: Cell-based GCaMP assay, mutant Orco homomer; parameters: species or system A. bakeri; settings: mutation of Thr465 to alanine
T2 sequence (B0FAQ4 1-474 T465A): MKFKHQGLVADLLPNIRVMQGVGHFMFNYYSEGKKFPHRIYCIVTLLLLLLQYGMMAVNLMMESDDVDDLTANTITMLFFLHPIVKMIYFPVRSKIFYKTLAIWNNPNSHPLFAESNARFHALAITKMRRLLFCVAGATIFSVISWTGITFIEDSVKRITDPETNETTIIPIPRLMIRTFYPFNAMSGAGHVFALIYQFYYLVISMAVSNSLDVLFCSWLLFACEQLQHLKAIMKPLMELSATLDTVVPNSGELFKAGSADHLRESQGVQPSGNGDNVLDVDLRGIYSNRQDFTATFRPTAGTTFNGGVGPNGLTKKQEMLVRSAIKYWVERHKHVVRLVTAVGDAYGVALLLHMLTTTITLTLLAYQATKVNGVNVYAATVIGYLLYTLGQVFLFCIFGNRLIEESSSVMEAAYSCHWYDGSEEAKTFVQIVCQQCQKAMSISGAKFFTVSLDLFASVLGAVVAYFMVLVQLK
Outline: (§1)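 Orco alone (A. bakeri wild-type or point mutant, or An. gambiae) was transfected with GCaMP6s into HEK293 cells by lipofectamine. After 4 h plus 24 h, cells were read in HEPES-buffered HBSS pH 7.4 with 5 mM CaCl2. VUAA1 was added after 34 s at seven concentrations plus zero, four wells each. GCaMP fluorescence (480/527 nm, 37 °C) was followed for 2 min. A Hill equation fitted to ΔF/Fo gave EC50 and n over N independent replicates.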

Orco S458A = biological target: T3, Orco S458A (Apocrypta bakeri, UniProt B0FAQ4, S458A); test: Cell-based GCaMP assay, mutant Orco homomer; parameters: species or system A. bakeri; settings: mutation of Ser458 to alanine
T3 sequence (B0FAQ4 1-474 S458A): T2 sequence (B0FAQ4 1-474 T465A) with S458A, A465T
Outline: as §1

Orco L473A = biological target: T4, Orco L473A (Apocrypta bakeri, UniProt B0FAQ4, L473A); test: Cell-based GCaMP assay, mutant Orco homomer; parameters: species or system A. bakeri; settings: mutation of Leu473 to alanine
T4 sequence (B0FAQ4 1-474 L473A): T2 sequence (B0FAQ4 1-474 T465A) with A465T, L473A
Outline: as §1

Orco [2] = biological target: T1, Orco; test: Isothermal titration calorimetry; assay type: binding
Outline: (§2)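 A. bakeri Orco was expressed from baculovirus in HEK293S GnTi− cells, StrepTactin-purified and tag-cleaved in HBS/0.05% digitonin. It was used alone or complexed with Fab (1.5-fold molar excess) at ~10 μM monomer. VUAA1 (0.5 mM in the same buffer, 0.5% DMSO matched) was injected at 25 °C: 0.4 μL, then 19 × 2 μL, 150 s apart. A single-site fit (n fixed at 1, first injection excluded) gave Kd, ΔH and ΔQdil; three independent purifications.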

Orco V469A = biological target: T5, Orco V469A (Apocrypta bakeri, UniProt B0FAQ4, V469A); test: Cell-based GCaMP assay, mutant Orco homomer; parameters: species or system A. bakeri; settings: mutation of Val469 to alanine
T5 sequence (B0FAQ4 1-474 V469A): T2 sequence (B0FAQ4 1-474 T465A) with A465T, V469A
Outline: as §1

Orco-Fab complex = biological target: T6, Orco-Fab complex (Apocrypta bakeri, UniProt B0FAQ4); test: Isothermal titration calorimetry; assay type: binding
T6 sequence (B0FAQ4 2-474): T1 sequence (B0FAQ4 2-474)
Outline: as §2

cryo-EM structure = biological target: the molecule itself; test: cryo-EM structure
[3] = ITC 25 °C, fitted parameter, mean ± s.d.
[4] = ITC 25 °C, single-site model, mean ± s.d.

Molecule: CCc1ccc(NC(=O)CSc2nnc(-c3cccnc3)n2CC)cc1 [VUAA1]
- EC50 (Orco [1]): 64 ± 7 µM
- channel activation (Orco [1]; Orco expressed independently, whole-cell and outside-out patch recording): activated
- Hill coefficient n (Orco [1]; whole-cell current, Hill fit, four independent cells, mean ± s.d.): 3.5 ± 0.5
- VUAA1 responses in Orco homomers versus wild-type (Orco T465A): strongly attenuated
- VUAA1 responses in Orco homomers versus wild-type (Orco S458A): strongly attenuated
- enhancement of apparent sensitivity of Orco homomers versus wild-type (Orco L473A): 10 fold
- Kd (Orco [2]): 13 ± 1 µM
- heat associated with sample dilution (ΔQdil) (Orco [2]; [3]): -1.0 ± 0.1 kcal/mol
- enthalpy of binding (ΔH) (Orco [2]; [4]): -8.3 ± 0.6 kcal/mol
- enhancement of apparent sensitivity of Orco homomers versus wild-type (Orco V469A): 10 fold
- Kd (Orco-Fab complex): 18 ± 2 µM
- binding affinity of Orco-Fab complex for VUAA1 versus Orco (Orco-Fab complex; ITC): retained its binding affinity
- heat associated with sample dilution (ΔQdil) (Orco-Fab complex; [3]): -1.0 ± 0.2 kcal/mol
- enthalpy of binding (ΔH) (Orco-Fab complex; [4]): -9.7 ± 0.4 kcal/mol

B1: Apocrypta bakeri Orco, purified (residues Lys2-Lys474, Strep-GFP tag cleaved) (receptor, UniProt B0FAQ4 2-474, looked up)
chain: T1 sequence (B0FAQ4 2-474)
- stoichiometry N (cryo-EM structure): 4
